Assay: Inhibition of p38 assessed as rate of ATF-2 phosphorylation by immunosorbent non-radioactive enzyme assay
Outline: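 p38α MAP kinase ELISA-type (immunosorbent, non-radioactive) assay. Enzyme was incubated with ATP at 100 µM, ATF-2 as substrate, and test compound at 10^-5 to 10^-8 M. Activity was read as the rate of ATF-2 phosphorylation. SB203580 served as the reference inhibitor.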

SMILES | IC50
Nc1ccccc1Nc1ccc2c(c1)Oc1ccccc1CC2=O | 1200 nM
Nc1cc(F)ccc1Nc1ccc2c(c1)Oc1ccccc1CC2=O | 1630 nM
Nc1ccccc1Nc1ccc2c(c1)CCc1ccccc1C2=O | 50 nM
O=C1Cc2ccccc2Oc2cc(Nc3ccccc3)ccc21 | 2920 nM
